Experimental findings from ChEMBL document CHEMBL1151246, “New crinine-type alkaloids with inhibitory effect on induction of inducible nitric oxide synthase from Crinum yemense” (J Nat Prod, 2004) are described below.

In assay [1] the test system is Macrophage. In words: Inhibition of LPS-induced NO production in ddY mouse macrophages at 1 uM after 20 hrs by Griess reagent assay relative to control. The format is functional. In short, it runs like this: (§1)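 Thioglycolate-elicited peritoneal macrophages from male ddY mice were precultured 1 h; nonadherent cells were washed off. Adherent cells (5 × 10⁵/well, RPMI 1640 with 5% FCS) were exposed 20 h to 10 μg/mL LPS with compound (1–100 μM, 0.5% DMSO final). Nitrite in the medium was measured with Griess reagent. Inhibition = (A−B)/(A−C) × 100 against LPS-only and unstimulated wells; IC50 was read graphically, N = 4, means ± SEM.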
In general terms: The Griess reaction detects nitrite, a stable product of nitric oxide.

Assay [2] deals with Macrophage. Put plainly: Inhibition of LPS-induced NO production in ddY mouse macrophages at 10 uM after 20 hrs by Griess reagent assay relative to control. The assay is classed as functional. In short, it runs like this: as §1
For assay [3], the system named is Macrophage. In words: Inhibition of LPS-induced NO production in ddY mouse macrophages at 3 uM after 20 hrs by Griess reagent assay relative to control. The format is functional. In short, it runs like this: as §1
Assay [4] relates to Macrophage. Put plainly: Inhibition of LPS-induced NO production in ddY mouse macrophages at 30 uM after 20 hrs by Griess reagent assay relative to control. The assay is classed as functional. In short, it runs like this:
as §1

Assay [5] deals with Macrophage. In words: Inhibition of LPS-induced NO production in ddY mouse macrophages after 20 hrs by Griess reagent assay. The assay is classed as functional, cell-based. In short, it runs like this: as §1
The test system of assay [6] is Macrophage. Put plainly: Inhibition of LPS-induced NO production in ddY mouse macrophages at 100 uM after 20 hrs by Griess reagent assay relative to control. The format is functional. In short, it runs like this:
as §1

For the compound `O[C@H]1C=C[C@]23c4cc5c(cc4CN(C[C@@H]2O)[C@H]3C1)OCO5`, the inhibition (usually the relative decrease from the control value, in per cent) at 1 µM in the assay on Macrophage [1] turned out to be 3.1%. The inhibition at 10 µM in the assay on Macrophage [2] was 28.6%. The inhibition at 3 µM in the assay with Macrophage [3] turned out to be 7.4%. In the assay with Macrophage [4], the inhibition at 30 µM was 55.6%. Half-maximal inhibition in the assay on Macrophage [5] (IC50) required 24 µM. Moreover, the inhibition at 100 µM in the assay on Macrophage [6] turned out to be 82%.
In the case of `CO[C@H]1C=C[C@@]23c4cc5c(cc4CN(C[C@@H]2O)[C@H]3C1)OCO5`, the inhibition at 1 µM with Macrophage [1] was determined as 8.1%. Also, in the assay on Macrophage [2], the inhibition at 10 µM stood at 30.2%. Also, the inhibition at 3 µM with Macrophage [3] is 7.8%. Further, the inhibition at 30 µM in the assay on Macrophage [4] was 65.2%. Also, the IC50 (usually the concentration needed to halve the response being measured) with Macrophage [5] is 1.8 µM. The inhibition at 100 µM in the assay on Macrophage [6] amounted to 86.1%.
Take `CO[C@H]1C=C[C@]23c4cc5c(cc4C(O)N(C[C@H]2O)[C@H]3C1)OCO5` (mixture of isomers): the inhibition at 1 µM in the assay with Macrophage [1] was -11.2%. The inhibition at 10 µM in the assay on Macrophage [2] turned out to be 6.3%. For the same compound, the inhibition at 3 µM in the assay with Macrophage [3] was -23.1%. Also, the inhibition at 30 µM in the assay on Macrophage [4] was determined as 30.3%. Further, 5.4 µM corresponded to half-maximal inhibition in the assay on Macrophage [5] (IC50). For the same compound, in the assay on Macrophage [6], the inhibition at 100 µM came to 69.5%.
On to `OC1c2cc3c(cc2[C@]24C=C[C@@H](O)C[C@@H]2N1C[C@H]4O)OCO3` (mixture of isomers) [YEMENINE C], for which the inhibition at 1 µM with Macrophage [1] turned out to be 9.7%. The inhibition at 10 µM with Macrophage [2] is 0.5%. Further, the inhibition at 3 µM with Macrophage [3] turned out to be 1.6%. The inhibition at 30 µM in the assay with Macrophage [4] worked out at 18.3%. The inhibition at 100 µM in the assay on Macrophage [6] stood at 31.3%.
For the compound `O=C(/C=C/c1ccc(O)c(O)c1)OCCc1ccccc1` [CAFFEIC ACID PHENETHYL ESTER], in the assay with Macrophage [1], the inhibition at 1 µM stood at 3.8%. Besides, the inhibition at 10 µM in the assay with Macrophage [2] amounted to 68.2%. Further, the inhibition at 3 µM in the assay on Macrophage [3] turned out to be 1.4%. Besides, the inhibition at 30 µM with Macrophage [4] stood at 93.7%. In the assay on Macrophage [5], this compound came in with an IC50 of 15 µM. Also, the inhibition at 100 µM in the assay with Macrophage [6] worked out at 99.6%.
In the case of `N=C(N)NCCSSCCNC(=N)N` [GUANIDINOETHYLDISULFIDE], the inhibition at 1 µM with Macrophage [1] was determined as 6.2%. In addition, the inhibition at 10 µM in the assay on Macrophage [2] came out at 57.9%. Also, the inhibition at 3 µM in the assay with Macrophage [3] was found to be 24.4%. The inhibition at 30 µM with Macrophage [4] came out at 89.7%. In the assay on Macrophage [5], this compound gave a half-inhibitory concentration (IC50) of 7.4 µM. For the same compound, the inhibition at 100 µM in the assay with Macrophage [6] was determined as 97.9%.
For `CO[C@H]1[C@@H](OC)C[C@H](C)[C@@H](OC)C2=CC(=O)C=C(NC(=O)/C(C)=C/C=C/[C@H](OC)[C@@H](OC(N)=O)/C(C)=C/[C@@H]1C)C2=O` [HERBIMYCIN], in the assay on Macrophage [1], the inhibition at 1 µM was 48%. The inhibition at 3 µM in the assay on Macrophage [3] is 77%. In the assay with Macrophage [5], this compound showed a half-maximal inhibitory concentration (IC50) of 0.094 µM.
As for `O[C@H]1[C@H]2c3cc4c(cc3CN3CCC(=C[C@@H]1O)[C@H]23)OCO4` [LYCORINE], in the assay with Macrophage [1], the inhibition at 1 µM was determined as 0%. In the assay with Macrophage [2], the inhibition at 10 µM was determined as 20.6%. The inhibition at 3 µM in the assay on Macrophage [3] turned out to be 2.8%. For the same compound, the inhibition at 30 µM in the assay on Macrophage [4] was 54.4%. Besides, the concentration for half-maximal inhibition (IC50) in the assay on Macrophage [5] worked out at 2.5 µM. For the same compound, the inhibition at 100 µM with Macrophage [6] stood at 91.4%.
Consider `CNC(=N)NCCC[C@H](N)C(=O)O` [TILARGININE], for which the inhibition at 1 µM with Macrophage [1] came to 5.9%. Also, in the assay with Macrophage [2], the inhibition at 10 µM came to 15%. For the same compound, in the assay on Macrophage [3], the inhibition at 3 µM stood at 10.3%. Moreover, in the assay on Macrophage [4], the inhibition at 30 µM came out at 34.1%. Besides, the IC50 with Macrophage [5] amounted to 57 µM. The inhibition at 100 µM with Macrophage [6] came out at 63.1%.
Regarding `c1ccc2c(c1)ncc1cc3c(cc12)OCO3` [TRISPHAERIDINE], the inhibition at 1 µM in the assay with Macrophage [1] is -7.1%. In the assay on Macrophage [2], the inhibition at 10 µM is -3.4%. Further, the inhibition at 3 µM in the assay on Macrophage [3] is -6.9%. Also, the inhibition at 30 µM in the assay with Macrophage [4] was -7%. For the same compound, in the assay with Macrophage [6], the inhibition at 100 µM came out at 0.3%.
Regarding `O[C@@H]1C=C[C@]23CCN(Cc4cc5c(cc42)OCO5)[C@H]3C1` [VITTATINE], the inhibition at 1 µM with Macrophage [1] is -0.2%. The inhibition at 10 µM in the assay with Macrophage [2] was 7.1%. The inhibition at 3 µM in the assay with Macrophage [3] was -12.5%. Also, in the assay on Macrophage [4], the inhibition at 30 µM was 13.1%. Further, in the assay on Macrophage [6], the inhibition at 100 µM turned out to be 42.4%.
For `CC(=O)O[C@H]1C=C[C@]23c4cc5c(cc4CN(C[C@@H]2O)[C@H]3C1)OCO5` [YEMENINE A], the inhibition at 1 µM in the assay with Macrophage [1] is 10.4%. Besides, the inhibition at 10 µM in the assay on Macrophage [2] is 69%. In addition, the inhibition at 3 µM with Macrophage [3] was found to be 38.1%. The inhibition at 30 µM in the assay on Macrophage [4] was 93%. Moreover, the IC50 with Macrophage [5] was 4.9 µM. Moreover, in the assay on Macrophage [6], the inhibition at 100 µM was found to be 98.5%.
